Calls of active or inactive are those of the source. No cut-off for these calls is given here.
Tests used:
[1] = biological target: T1, Protein cereblon/Dual specificity mitogen-activated protein kinase kinase 1/Dual specificity mitogen-activated protein kinase kinase 2 (Homo sapiens) (UniProt P36507+Q02750+Q96SW2); test: Protac activity at CRBN/MEK1/2 in human A549 cells assessed as MEK1/2 degradation at 10 uM incubated for 24 hrs by Western blot analysis relative to control; type: cell-based
[2] = biological target: T2, von Hippel-Lindau disease tumor suppressor/Dual specificity mitogen-activated protein kinase kinase 2/Dual specificity mitogen-activated protein kinase kinase 1 (Homo sapiens) (UniProt P36507+Q02750+P40337); test: Protac activity at VHL/MEK1/2 in human A549 cells assessed as MEK1/2 degradation at 10 uM incubated for 24 hrs by Western blot analysis relative to control; type: cell-based
[3] = tested on: A-375; test: Antiproliferative activity against human A-375 cells incubated for 4 days by MTT assay; type: functional, cell-based; details: A-375, 96 h
[4] = biological target: T3, Dual specificity mitogen-activated protein kinase kinase; MEK1/2 (Homo sapiens, UniProt P36507+Q02750); test: Induction of MEK1/2 degradation in human A549 cells at 1 uM incubated for 24 hrs in presence of (2S,4R)-1-((S)-2-amino-3,3-dimethylbutanoyl)-4-hydroxy-N-((S)-1-(4-(4-methylthiazol-5-yl)phenyl)ethyl)pyrrolidine-2-carboxamide by Western blot analysis; type: cell-based
[5] = biological target: T3, Dual specificity mitogen-activated protein kinase kinase; MEK1/2; test: Induction of MEK1/2 degradation in human A549 cells at 1 uM incubated for 4 hrs by Western blot analysis; type: cell-based
Procedure, shortened: (§1)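 Time course in A549 cells at 1 μM degrader, sampled at several time points up to 24 h. MEK1/2 protein reduction was judged by Western blot at each time point.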

[6] = biological target: T3, Dual specificity mitogen-activated protein kinase kinase; MEK1/2; test: Induction of MEK1/2 degradation in human A549 cells at 1 uM incubated for 24 hrs by Western blot analysis; type: cell-based; procedure, shortened: as §1
[7] = tested on: A549; test: Antiproliferative activity against human A549 cells incubated for 4 days by MTT assay; type: functional, cell-based; details: A549, 96 h
[8] = biological target: Dual specificity mitogen-activated protein kinase kinase 1 (Homo sapiens, UniProt Q02750); test: Induction of MEK1 degradation in human A549 cells incubated for 24 hrs by Western blot analysis; type: cell-based
Procedure, shortened: (§2)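 A549 cells exposed to a range of degrader concentrations for 24 h. MEK1 and MEK2 protein levels were read by Western blot, and a separate half-maximal degradation concentration (DC50) was derived for each.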

[9] = Selectivity ratio of IC50 for human A549 cells to IC50 for human A-375 cells; type: functional
[10] = biological target: T3, Dual specificity mitogen-activated protein kinase kinase; MEK1/2; test: Induction of MEK1/2 degradation in human A549 cells at 1 uM incubated for 24 hrs in presence of MG132 by Western blot analysis; type: cell-based
[11] = biological target: Dual specificity mitogen-activated protein kinase kinase 2 (Homo sapiens, UniProt P36507); test: Induction of MEK2 degradation in human A549 cells incubated for 24 hrs by Western blot analysis; type: cell-based; procedure, shortened: as §2
[12] = biological target: T3, Dual specificity mitogen-activated protein kinase kinase; MEK1/2; test: Induction of MEK1/2 degradation in human A-375 cells incubated for 24 hrs by Western blot analysis; type: cell-based
Procedure, shortened: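 A375 cells were given a concentration series of degrader for 24 h. MEK1/2 protein was quantified by immunoblot, and the DC50 (half-maximal degradation concentration) was taken from the dose-response.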

[13] = biological target: T3, Dual specificity mitogen-activated protein kinase kinase; MEK1/2; test: Induction of MEK1/2 degradation in human A549 cells assessed as reduction in pERK1/2 levels at 1 to 30 uM incubated for 24 hrs by Western blot analysis; type: cell-based; details: dose 1-30 µM
[14] = biological target: T3, Dual specificity mitogen-activated protein kinase kinase; MEK1/2; test: Induction of MEK1/2 degradation in human A549 cells at 1 uM incubated for 24 hrs in presence of 3-(3-amino-2-fluorobenzyl)-4-methyl-7-(pyrimidin-2-yloxy)-2H-chromen-2-one by Western blot analysis; type: cell-based
[15] = biological target: T2, von Hippel-Lindau disease tumor suppressor/Dual specificity mitogen-activated protein kinase kinase 2/Dual specificity mitogen-activated protein kinase kinase 1 (Homo sapiens); test: Protac activity at VHL/MEK1/2 in human A549 cells assessed as MEK1/2 degradation at 1 uM incubated for 24 hrs by Western blot analysis relative to control; type: cell-based
[16] = tested on: A-375; test: Antiproliferative activity against human A-375 cells assessed as inhibition of cell growth at 10 uM incubated for 48 hrs by MTT assay; type: functional; set-up: scale not given: the % may be the effect or the level left
[17] = biological target: T3, Dual specificity mitogen-activated protein kinase kinase; MEK1/2; test: Induction of MEK1/2 degradation in human A549 cells at 1 uM incubated for 24 hrs in presence of MLN4924 by Western blot analysis; type: cell-based
[18] = biological target: T1, Protein cereblon/Dual specificity mitogen-activated protein kinase kinase 1/Dual specificity mitogen-activated protein kinase kinase 2 (Homo sapiens); test: Protac activity at CRBN/MEK1/2 in human A549 cells assessed as MEK1/2 degradation at 1 uM incubated for 24 hrs by Western blot analysis relative to control; type: cell-based

T1 sequence (P36507 whole entry, looked up): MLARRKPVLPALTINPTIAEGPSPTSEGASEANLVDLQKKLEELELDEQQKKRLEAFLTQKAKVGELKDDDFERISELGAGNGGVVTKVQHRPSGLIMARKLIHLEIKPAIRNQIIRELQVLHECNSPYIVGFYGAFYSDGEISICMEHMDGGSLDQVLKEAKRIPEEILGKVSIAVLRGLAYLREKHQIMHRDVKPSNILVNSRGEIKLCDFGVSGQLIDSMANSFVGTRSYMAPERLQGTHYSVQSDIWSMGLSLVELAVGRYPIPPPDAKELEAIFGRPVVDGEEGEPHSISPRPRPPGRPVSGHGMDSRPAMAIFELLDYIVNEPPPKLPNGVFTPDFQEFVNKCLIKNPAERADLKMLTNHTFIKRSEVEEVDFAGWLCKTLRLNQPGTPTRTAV
T1 sequence (Q02750 whole entry, looked up): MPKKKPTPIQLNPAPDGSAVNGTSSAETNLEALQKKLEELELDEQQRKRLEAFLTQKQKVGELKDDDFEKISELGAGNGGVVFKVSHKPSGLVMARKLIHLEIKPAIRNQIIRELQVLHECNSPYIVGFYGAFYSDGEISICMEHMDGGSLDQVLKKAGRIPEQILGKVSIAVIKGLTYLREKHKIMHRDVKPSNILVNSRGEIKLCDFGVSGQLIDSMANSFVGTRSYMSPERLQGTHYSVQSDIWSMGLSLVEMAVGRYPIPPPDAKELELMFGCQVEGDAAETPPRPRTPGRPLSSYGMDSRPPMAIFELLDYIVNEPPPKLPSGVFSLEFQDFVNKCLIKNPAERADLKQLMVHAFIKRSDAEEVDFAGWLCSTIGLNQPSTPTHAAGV
T1 sequence (Q96SW2 whole entry, looked up): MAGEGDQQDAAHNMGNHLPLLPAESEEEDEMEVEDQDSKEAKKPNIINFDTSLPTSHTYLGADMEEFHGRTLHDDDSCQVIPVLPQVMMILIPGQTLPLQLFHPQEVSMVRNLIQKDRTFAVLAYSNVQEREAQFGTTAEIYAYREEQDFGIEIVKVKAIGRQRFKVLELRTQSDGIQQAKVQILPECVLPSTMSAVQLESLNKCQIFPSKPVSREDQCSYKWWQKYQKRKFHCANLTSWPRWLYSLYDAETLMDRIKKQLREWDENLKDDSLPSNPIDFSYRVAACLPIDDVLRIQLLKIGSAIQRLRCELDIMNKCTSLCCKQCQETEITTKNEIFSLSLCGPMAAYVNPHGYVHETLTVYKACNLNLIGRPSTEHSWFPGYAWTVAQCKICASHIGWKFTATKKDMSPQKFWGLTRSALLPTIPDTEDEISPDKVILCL
T3 sequence (P36507 whole entry, looked up): as the sequence (P36507 whole entry, looked up) above
T3 sequence (Q02750 whole entry, looked up): as the sequence (Q02750 whole entry, looked up) above
T2 sequence (P36507 whole entry, looked up): as the sequence (P36507 whole entry, looked up) above
T2 sequence (P40337 whole entry, looked up): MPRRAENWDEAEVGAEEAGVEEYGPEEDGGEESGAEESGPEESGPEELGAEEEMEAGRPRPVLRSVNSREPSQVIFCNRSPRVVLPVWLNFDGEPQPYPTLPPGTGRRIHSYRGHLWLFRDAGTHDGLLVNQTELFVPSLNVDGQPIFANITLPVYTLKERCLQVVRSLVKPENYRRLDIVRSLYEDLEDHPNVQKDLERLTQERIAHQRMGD
T2 sequence (Q02750 whole entry, looked up): as the sequence (Q02750 whole entry, looked up) above
Sequence of Dual specificity mitogen-activated protein kinase kinase 2 (P36507 whole entry): as the sequence (P36507 whole entry, looked up) above
Sequence of Dual specificity mitogen-activated protein kinase kinase 1 (Q02750 whole entry): as the sequence (Q02750 whole entry, looked up) above

Compound: Cc1c(Cc2cccc(NCc3cn(CCOCCOCCOCCOCCNc4cccc5c4C(=O)N(C4CCC(=O)NC4=O)C5=O)nn3)c2F)c(=O)oc2cc(Oc3ncccn3)ccc12 (configuration not stated)
- Activity [1]: inactive

Compound: Cc1c(Cc2cccc(NCc3cn(CCOCCOCCOCCOCCNc4cccc5c4C(=O)N(C4CCC(=O)NC4=O)C5=O)nn3)c2)c(=O)oc2cc(Oc3ncccn3)ccc12 (configuration not stated)
- Activity [1]: inactive

Compound: Cc1c(Cc2cccc(NCc3cn(CCOCCOCCOCCNc4cccc5c4C(=O)N(C4CCC(=O)NC4=O)C5=O)nn3)c2F)c(=O)oc2cc(Oc3ncccn3)ccc12 (configuration not stated)
- Activity [1]: inactive

Compound: Cc1c(Cc2cccc(NCc3cn(CCOCCOCCOCCOCCOCCNc4cccc5c4C(=O)N(C4CCC(=O)NC4=O)C5=O)nn3)c2)c(=O)oc2cc(Oc3ncccn3)ccc12 (configuration not stated)
- Activity [1]: inactive

Compound: Cc1ncsc1-c1ccc([C@H](C)NC(=O)[C@@H]2C[C@@H](O)CN2C(=O)[C@@H](NCCOCCOCCn2cc(CNc3cccc(Cc4c(C)c5ccc(Oc6ncccn6)cc5oc4=O)c3F)nn2)C(C)(C)C)cc1
- Activity [2]: 20%

Compound: Cc1ncsc1-c1ccc([C@H](C)NC(=O)[C@@H]2C[C@@H](O)CN2C(=O)[C@@H](NC(=O)CCC(=O)NCCCCC(=O)Nc2cccc(Cc3c(C)c4ccc(Oc5ncccn5)cc4oc3=O)c2F)C(C)(C)C)cc1
- IC50 [3]: 2800 nM
- Activity [4]: inactive
- Activity [5]: Active
- Activity [6]: > 70%
- IC50 [7]: 27300 nM
- DC50 [8]: 300 nM
- Ratio IC50 [9]: 10
- Activity [10]: inactive
- DC50 [11]: 200 nM
- DC50 [12]: 2800 nM
- Activity [13]: Active
- Activity [14]: inactive
- Activity [15]: 85%
- Activity [16]: 60%
- Activity [17]: inactive

Compound: Cc1ncsc1-c1ccc([C@H](C)NC(=O)[C@@H]2C[C@@H](O)CN2C(=O)[C@@H](NCCOCCOCCOCCn2cc(CNc3cccc(Cc4c(C)c5ccc(Oc6ncccn6)cc5oc4=O)c3F)nn2)C(C)(C)C)cc1
- Activity [2]: inactive

Compound: Cc1ncsc1-c1ccc([C@H](C)NC(=O)[C@@H]2C[C@@H](O)CN2C(=O)[C@@H](NC(=O)CCC(=O)NCCCCCC(=O)Nc2cccc(Cc3c(C)c4ccc(Oc5ncccn5)cc4oc3=O)c2F)C(C)(C)C)cc1
- Activity [15]: 72%

Compound: Cc1c(Cc2cccc(NC(=O)CCCCNC(=O)CCC(=O)Nc3cccc4c3C(=O)N(C3CCC(=O)NC3=O)C4=O)c2F)c(=O)oc2cc(Oc3ncccn3)ccc12 (configuration not stated)
- Activity [18]: < 5%

Compound: Cc1ncsc1-c1ccc([C@H](C)NC(=O)[C@@H]2C[C@@H](O)CN2C(=O)[C@@H](NC(=O)CCC(=O)NCCCCCCC(=O)Nc2cccc(Cc3c(C)c4ccc(Oc5ncccn5)cc4oc3=O)c2)C(C)(C)C)cc1
- Activity [15]: < 5%

Compound: Cc1ncsc1-c1ccc([C@H](C)NC(=O)[C@@H]2C[C@@H](O)CN2C(=O)[C@@H](NC(=O)CCC(=O)NCCCC(=O)Nc2cccc(Cc3c(C)c4ccc(Oc5ncccn5)cc4oc3=O)c2F)C(C)(C)C)cc1
- Activity [15]: 20%
- Activity [16]: 13%

Compound: Cc1ncsc1-c1ccc([C@H](C)NC(=O)[C@@H]2C[C@@H](O)CN2C(=O)[C@@H](NC(=O)CCC(=O)NCCCC(=O)Nc2cccc(Cc3c(C)c4ccc(Oc5ncccn5)cc4oc3=O)c2)C(C)(C)C)cc1
- Activity [15]: < 5%
- Activity [16]: 21%

Compound: Cc1ncsc1-c1ccc([C@H](C)NC(=O)[C@@H]2C[C@@H](O)CN2C(=O)[C@@H](NC(=O)CCC(=O)NCCCCCCC(=O)Nc2cccc(Cc3c(C)c4ccc(Oc5ncccn5)cc4oc3=O)c2F)C(C)(C)C)cc1
- Activity [15]: 70%

Compound: Cc1c(Cc2cccc(NC(=O)CCCNC(=O)CCC(=O)Nc3cccc4c3C(=O)N(C3CCC(=O)NC3=O)C4=O)c2F)c(=O)oc2cc(Oc3ncccn3)ccc12 (configuration not stated)
- Activity [18]: inactive

Compound: Cc1c(Cc2cccc(NC(=O)CCCCCCNC(=O)CCC(=O)Nc3cccc4c3C(=O)N(C3CCC(=O)NC3=O)C4=O)c2F)c(=O)oc2cc(Oc3ncccn3)ccc12 (configuration not stated)
- Activity [18]: 45%

Compound: Cc1c(Cc2cccc(NC(=O)CCCCCCCNC(=O)CCC(=O)Nc3cccc4c3C(=O)N(C3CCC(=O)NC3=O)C4=O)c2F)c(=O)oc2cc(Oc3ncccn3)ccc12 (configuration not stated)
- Activity [18]: 30%

Compound: Cc1ncsc1-c1ccc([C@H](C)NC(=O)[C@@H]2C[C@@H](O)CN2C(=O)[C@@H](NCCOCCOCCn2cc(CNc3cccc(Cc4c(C)c5ccc(Oc6ncccn6)cc5oc4=O)c3)nn2)C(C)(C)C)cc1
- Activity [2]: inactive

Compound: Cc1ncsc1-c1ccc([C@H](C)NC(=O)[C@@H]2C[C@@H](O)CN2C(=O)[C@@H](NCCOCCOCCOCCOCCn2cc(CNc3cccc(Cc4c(C)c5ccc(Oc6ncccn6)cc5oc4=O)c3)nn2)C(C)(C)C)cc1
- Activity [2]: inactive

Compound: Cc1ncsc1-c1ccc([C@H](C)NC(=O)[C@@H]2C[C@@H](O)CN2C(=O)[C@@H](NC(=O)CCC(=O)NCCCCCCCC(=O)Nc2cccc(Cc3c(C)c4ccc(Oc5ncccn5)cc4oc3=O)c2F)C(C)(C)C)cc1
- Activity [15]: 78%

Compound: CNS(=O)(=O)Nc1cccc(Cc2c(C)c3ccc(Oc4ncccn4)cc3oc2=O)c1F
- IC50 [3]: 1900 nM

Compound: Cc1c(Cc2cccc(NCc3cn(CCOCCOCCOCCNc4cccc5c4C(=O)N(C4CCC(=O)NC4=O)C5=O)nn3)c2)c(=O)oc2cc(Oc3ncccn3)ccc12 (configuration not stated)
- Activity [1]: inactive

Compound: Cc1c(Cc2cccc(NCc3cn(CCOCCOCCNc4cccc5c4C(=O)N(C4CCC(=O)NC4=O)C5=O)nn3)c2F)c(=O)oc2cc(Oc3ncccn3)ccc12 (configuration not stated)
- Activity [1]: inactive

Compound: Cc1ncsc1-c1ccc([C@H](C)NC(=O)[C@@H]2C[C@@H](O)CN2C(=O)[C@@H](NCCOCCOCCOCCn2cc(CNc3cccc(Cc4c(C)c5ccc(Oc6ncccn6)cc5oc4=O)c3)nn2)C(C)(C)C)cc1
- Activity [2]: inactive

Compound: Cc1ncsc1-c1ccc([C@H](C)NC(=O)[C@@H]2C[C@@H](O)CN2C(=O)[C@@H](NCCOCCOCCOCCOCCOCCn2cc(CNc3cccc(Cc4c(C)c5ccc(Oc6ncccn6)cc5oc4=O)c3)nn2)C(C)(C)C)cc1
- Activity [2]: inactive

Compound: Cc1ncsc1-c1ccc([C@H](C)NC(=O)[C@@H]2C[C@@H](O)CN2C(=O)[C@@H](NCCOCCOCCOCCOCCOCCn2cc(CNc3cccc(Cc4c(C)c5ccc(Oc6ncccn6)cc5oc4=O)c3F)nn2)C(C)(C)C)cc1
- Activity [2]: inactive

Compound: Cc1ncsc1-c1ccc([C@H](C)NC(=O)[C@@H]2C[C@@H](O)CN2C(=O)[C@@H](NC(=O)CCC(=O)NCCCCCCCCCCCC(=O)Nc2cccc(Cc3c(C)c4ccc(Oc5ncccn5)cc4oc3=O)c2)C(C)(C)C)cc1
- Activity [15]: < 5%

Compound: Cc1ncsc1-c1ccc([C@H](C)NC(=O)[C@@H]2C[C@@H](O)CN2C(=O)[C@@H](NCCOCCOCCOCCOCCn2cc(CNc3cccc(Cc4c(C)c5ccc(Oc6ncccn6)cc5oc4=O)c3F)nn2)C(C)(C)C)cc1
- Activity [2]: inactive

Compound: Cc1c(Cc2cccc(NCc3cn(CCOCCOCCOCCOCCOCCNc4cccc5c4C(=O)N(C4CCC(=O)NC4=O)C5=O)nn3)c2F)c(=O)oc2cc(Oc3ncccn3)ccc12 (configuration not stated)
- Activity [1]: inactive

Compound: Cc1ncsc1-c1ccc([C@H](C)NC(=O)[C@@H]2C[C@@H](O)CN2C(=O)[C@@H](NC(=O)CCC(=O)NCCCCCCCCCCC(=O)Nc2cccc(Cc3c(C)c4ccc(Oc5ncccn5)cc4oc3=O)c2)C(C)(C)C)cc1
- Activity [15]: < 5%

Compound: Cc1c(Cc2cccc(NCc3cn(CCOCCOCCNc4cccc5c4C(=O)N(C4CCC(=O)NC4=O)C5=O)nn3)c2)c(=O)oc2cc(Oc3ncccn3)ccc12 (configuration not stated)
- Activity [1]: inactive

Compound: Cc1c(Cc2cccc(NC(=O)CCCCCNC(=O)CCC(=O)Nc3cccc4c3C(=O)N(C3CCC(=O)NC3=O)C4=O)c2F)c(=O)oc2cc(Oc3ncccn3)ccc12 (configuration not stated)
- Activity [18]: inactive

— ChEMBL document CHEMBL5223165, “Discovery of Coumarin-Based MEK1/2 PROTAC Effective in Human Cancer Cells” (ACS Med Chem Lett, 2023)
